# An excerpt weighted towards active compounds, which were near 2.3% of everything screened.
# SR-BI DiI-HDL act – activators of SR-BI mediated HDL lipid uptake. CHO ldlA[mSR-BI] cells, DiI-HDL uptake fluorescence, 3 h; 100 = double the neutral-control signal. activation, % at 12.5 µM. 320,000 compounds, 0.096% hits;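 active = mean replicate activation of at least 60% and every replicate at or above 60%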
#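 material = CHO ldlA[mSR-BI] cells | medium = Ham's F12 with 0.5% BSA, HEPES 25 mM, pH 7.4 | reagent = fluorescent DiI-HDL, 10 µg/mL final | compound dosing = single-point compound dose | incubation = 3 h, 37 °C | measured by = bottom-read fluorescence, 550/595 nm | measure = HDL uptake via cellular fluorescence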
# SR-BI HDL uptake – inhibitors of mouse SR-BI mediated HDL lipid uptake. Q61009. ldlA[mSR-BI] CHO cells, DiI-HDL uptake fluorescence, 3 h. inhibition, % at 12.5 µM. 320,000 compounds, 0.96% hits;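 active = mean replicate inhibition of at least 70% and a set share of replicates each scoring 70 or more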
# Target sequence (Q61009 whole entry, looked up): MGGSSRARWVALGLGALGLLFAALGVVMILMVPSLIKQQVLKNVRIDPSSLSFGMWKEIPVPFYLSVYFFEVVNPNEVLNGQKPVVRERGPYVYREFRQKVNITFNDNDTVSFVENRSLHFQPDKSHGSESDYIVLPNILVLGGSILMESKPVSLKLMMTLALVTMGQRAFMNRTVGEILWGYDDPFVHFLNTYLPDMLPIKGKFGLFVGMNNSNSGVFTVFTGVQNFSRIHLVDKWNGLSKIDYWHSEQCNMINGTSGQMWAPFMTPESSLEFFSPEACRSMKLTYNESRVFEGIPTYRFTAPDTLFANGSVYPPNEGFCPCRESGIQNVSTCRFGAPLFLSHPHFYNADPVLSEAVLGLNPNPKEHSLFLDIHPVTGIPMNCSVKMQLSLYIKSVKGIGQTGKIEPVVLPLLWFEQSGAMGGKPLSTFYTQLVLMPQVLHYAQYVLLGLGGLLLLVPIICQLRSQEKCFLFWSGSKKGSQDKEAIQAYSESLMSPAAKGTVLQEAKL
# CAL PDZ FP-1 – CAL PDZ (human) peptide binding inhibition; inhibition, % at 24.9 µM; 300,000 compounds, 0.92% hits; purified CAL PDZ, TMR-peptide fluorescence polarization, 1 h; Q9HD26;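 active = mean inhibition of at least 30% with at least half of replicates also reaching 30%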
# CAL PDZ FP-2 – blocks peptide binding to human CAL PDZ domain. purified CAL PDZ, TMR-peptide fluorescence polarization, 1 h. inhibition, % at 20 µM. 330,000 compounds, 0.02% hits. AID 504414;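 active = highest replicate inhibition of at least 40%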
#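 Control set: unlabelled peptide and DMSO controls / Material: purified CerCALP PDZ construct / Timing: 1 h incubation at room temperature before polarization reading / Doses: 20 µM, one dose / Detection: fluorescence polarization (mP)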
# ATG4B inhibitor – blocks human ATG4B protease cleavage of LC3 substrate | Q9Y4P1 | 340,000 compounds, 0.51% hits | AID 504462 | ATG4B cleavage of LC3-PLA2, NBD-HPC fluorescence, 1 h | inhibition, % at 8.33 µM; in the data active = inhibition above about 40%
# A number is an active result; – = inactive; · = no result given; + = active, no number.
SMILES,SR-BI DiI-HDL act,SR-BI HDL uptake,CAL PDZ FP-1,CAL PDZ FP-2,ATG4B inhibitor
CCC(C)[C@H](NC(=O)N1CCCC1)C(=O)OC (stereo not given in full),–,–,–,–,–
COc1cc(C(=O)Nc2ccc(NC(C)=O)cc2)ccc1OCc1ccccc1,–,78.2,–,–,–
CCCCN1C(=O)C(=O)N(CC(=O)Nc2cc(Cl)ccc2OC)C1=O,–,–,–,–,–
CCC(CO)NCc1ccc(OC2CCCC2)cc1 (stereo not given),–,–,46.9,–,–
Cn1c(O)c(C=NCCCCCC(=O)O)c(=O)n(C)c1=O,–,–,–,–,–
O=C(Nc1ccc(C(=O)N2CCOCC2)cc1)c1cc(-c2cccnc2)nc2ccc(Cl)cc12,–,79,–,–,–
COc1ccc(S(=O)(=O)N(C)C[C@H]2Oc3c(NC(=O)Nc4c(C)noc4C)cccc3C(=O)N([C@H](C)CO)C[C@@H]2C)cc1,–,–,–,–,–
NC(=S)N/N=C/c1ccc(-c2cc(Cl)c(Cl)cc2Cl)o1,–,81.6,–,–,–
CCOc1ccc(N(CC)C(=O)c2cn(CC)c(=O)c3cc(OC)c(OC)cc23)cc1,–,–,–,–,–
COc1ccccc1CCNC(=O)c1cc(-c2ccncc2)nc2ccc(Br)cc12,–,77.5,–,–,–
O=C(CSc1nnc(-c2ccccc2O)n1Cc1ccccc1)NNC(=O)c1ccccc1O,–,88,–,–,–
COc1ccc(/C=C/C(=O)OCC(=O)Nc2cccc(S(=O)(=O)NC3=NCCCCC3)c2)cc1,–,–,–,–,–
CC1(C)CCC(=NNC(N)=S)CC1,–,–,–,–,–
CN(c1ccc(F)cc1)S(=O)(=O)c1ccc(Cl)c(C(=O)NCC2(N3CCOCC3)CCCCC2)c1,–,–,–,–,–
Cc1ccc(/C=C2/CNC/C(=C/c3ccc(C)cc3)C2=O)cc1,–,–,39,–,–
O=C(NCCN1CCOCC1)c1ccc(CS(=O)(=O)c2c(Cl)cccc2Cl)o1,–,–,32,–,–
CCCn1c(N)c(C(=O)COC(=O)CNC(=O)c2ccccc2OCC)c(=O)[nH]c1=O,–,–,–,–,–
COCCCNC(=S)N/N=C/c1ccc(OC)c(Br)c1,–,–,54,–,–
CC(C)(C)c1cc(C(=O)NNc2cccc(Cl)c2)n(Cc2ccccc2)n1,–,–,66,–,–
CCC1SC(C)C/C(=N/NC(N)=O)C1C (stereo not given),–,–,–,–,–
Cc1noc(C)c1COc1ccc(CC(=O)NCCc2ccccc2)cc1,–,–,108,–,–
COc1cc2c(C(=O)NC3CCCCCC3)cn(C)c(=O)c2cc1OC,–,–,–,–,–
Cc1ccccc1S(=O)(=O)Cc1ccc(C(=O)NC2CC2)o1,–,–,–,–,–
CCN(CC)c1ccc(S(=O)(=O)N2CCOCC2)cc1NC(=O)CSC(=S)N1CCCC1,–,–,–,–,–
O=C(c1ccc(N2CCCC2=O)cc1)N1CCN(c2ccccc2O)CC1,–,–,–,–,–
SMILES,SR-BI DiI-HDL act,SR-BI HDL uptake,CAL PDZ FP-1,CAL PDZ FP-2,ATG4B inhibitor
CCOc1ccc2nc(-c3cc(NC(C)=O)ccc3O)sc2c1,–,–,–,–,–
Cc1cc(=O)nc2c3ccccc3n(C(C)C(=O)Nc3cc(F)ccc3F)n12 (stereo not given),·,·,–,–,–
COc1cccc(/C=N/NC(=O)c2ccc(N(C)S(=O)(=O)c3ccccc3)cc2)c1OC,–,83,–,–,–
Nc1nc(SCC(=O)c2ccc(Br)s2)n[nH]1,640.8,–,–,–,–
O=C(O)[C@H](Cc1ccccc1)N1Cc2ccccc2C1=O,–,–,·,–,–
C#CCOCCOCCOCCNc1nc(N2CCN(C(=O)CCCCCCCCCCNC(=O)[C@H](CO)n3cc(CCCSC)nn3)CC2)nc(N2CCN(C(=O)CCCCCCCCCCNC(=O)[C@H](CCCN=C(N)N)n3cc(C[C@@H](C)CC)nn3)CC2)n1,–,–,–,–,72
C#CCOCCOCCOCCNc1nc(N2CCN(C(=O)CCCCCCCCCCNC(=O)[C@H]([C@@H](C)CC)n3cc(CCCCCN)nn3)CC2)nc(N2CCN(C(=O)CCCCCCCCCCNC(=O)[C@H]([C@@H](C)CC)n3cc(CCCCN=C(N)N)nn3)CC2)n1,–,–,–,–,·
COc1cc(NC(=O)c2cc(C)no2)cc(OC)c1OC,–,–,·,–,–
C=CCN1C(=O)/C(=C2/Sc3ccc(OC)cc3N2C)SC1=NCc1ccccc1,–,–,·,–,–
Cc1cccc(-n2ncc3c(=O)[nH]c(SCC(=O)N4CC(=O)Nc5ccccc54)nc32)c1,–,–,37,–,–
COc1ccccc1/C=N/NC(=O)c1ccc(CN2C(=O)c3cccc4cccc2c34)cc1,–,89,–,–,–
CC1N(C)c2cc(NC(=O)c3cccs3)c(P(=O)(Nc3ccc([N+](=O)[O-])cc3)N3CCOCC3)cc2C1(C)C (stereo not given),–,–,–,–,–
Cc1cccc2sc(NC(=O)c3ccc(Cl)s3)nc12,–,76,·,–,–
Oc1ccccc1N=Nc1ccccc1O,–,86.7,–,–,–
Cc1cn(CC(=O)NCc2ccccn2)c(=O)[nH]c1=O,–,–,+,–,–
Oc1ccc(Cl)cc1C1=NNC(c2cc(Br)cc3c2OCOC3)C1 (stereo not given),–,–,–,–,–
CCNC(=S)N(CCc1cccc(C)c1)Cc1cc2cc(OC)c(OC)cc2[nH]c1=O,–,–,–,–,–
Nc1cc2nsnc2cc1Br,–,–,–,–,65
Cc1ccc(OCCSc2ncnc3sc(C)c(C)c23)cc1C,950,–,–,–,–
COc1ccc(NC(=O)c2ccc(-n3c(C)ccc3C)cc2)c(OC)c1,–,–,–,–,–
Nc1ccccc1C(=O)NNC1=C(C(=O)C(F)(F)F)CCC1,–,98,–,–,–
Cc1cccc(N(CC(=O)NC2CCCC2)C(=O)CCCC(=O)Nc2ccccn2)c1,–,–,–,–,–
CCOC(=O)c1ccccc1NC(=O)CSc1ccc(-c2ccccn2)nn1,–,–,51,–,–
O=C(Nc1ccc(O)c2c(=O)cc(-c3ccccc3Cl)oc12)c1ccc(Cl)c(Cl)c1,–,–,–,–,–
COc1cc(Cl)c(C)cc1NC(=O)CSc1ccc(C)cc1,–,–,–,–,–
SMILES,SR-BI DiI-HDL act,SR-BI HDL uptake,CAL PDZ FP-1,CAL PDZ FP-2,ATG4B inhibitor
COc1cc2c(cc1OC)CN(C(=S)Nc1ccccc1)CC2,–,–,–,–,–
C=CCOc1c(Br)cc(/C=N/NC(=O)Cc2ccc(C(F)(F)F)cc2[N+](=O)[O-])cc1OC,–,75,–,–,–
CCNC(=S)N(CCN(C)C)Cc1cc2cc3c(cc2[nH]c1=O)OCO3,–,–,84.0,·,–
Cc1ccc(-n2ncc3c(=O)[nH]c(SCC(=O)N4CC(=O)Nc5ccccc54)nc32)cc1,–,–,–,–,–
Cc1nn(C)c(C)c1NC(=S)Nc1ccc(S(=O)(=O)Nc2ncccn2)cc1,–,–,39,–,–
CC(C)Cc1cc(CNC(=O)C2CCC(=O)N(CCc3cccc(F)c3)C2)on1 (stereo not given),–,–,–,–,–
O=C(Nc1ccc(CN2CCOCC2)cc1)c1cccc(-c2cc3ccccc3oc2=O)c1,–,–,–,–,–
COCC(=O)N(Cc1cc2ccccc2[nH]c1=O)c1ccc(OC)cc1,–,–,62,–,–

# Compound activity deposited in PubChem BioAssay by several laboratories.
